Experimental data: PMC10993133 (iScience, 2024)

Columns and labels:
Assay type in all cases: cell-based, human
MDAMB231 cells [1] = assay: Mitochondrial membrane potential; conditions: MDAMB231, 1 µM, 30 hrs, JC-1, n=4
Summary of the method: (§1)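 MCF7 and MDAMB231 cells in DMEM with 10% FCS were treated 30 hrs with Dox or encapsulated test compound, then harvested. They were incubated with shaking in JC-1 (2.5 µg/mL) in PBS at 37°C for 30–35 min. Cells were washed three times for 5 min in cold PBS and resuspended. ΔΨM was taken as the 590/530 nm fluorescence ratio. Means ± S.E., n=4.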

MCF7 cells [2] = assay: DNA fragmentation assay; conditions: MCF7, 30 hrs exposure, agarose gel
Summary of the method: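 MCF7 cells were seeded at 1 × 10^6 per well and exposed 30 hrs. They were lysed at RT in 0.5% Triton X-100, 15 mM EDTA, 20 mM Tris HCl. DNA was extracted with phenol/chloroform/isoamyl alcohol (25:24:1), then treated 1 hr with RNase (0.1 mg/mL) and proteinase K (1 mg/mL). It was precipitated overnight at −20°C with sodium acetate/ethanol, run on 2% agarose and stained with ethidium bromide.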

MCF7 cells [3] = assay: Mitochondrial membrane potential; conditions: MCF7, 1 µM, 30 hrs, JC-1, n=4
Summary of the method: as §1

MDAMB231 cells [4] = assay: ROS generation; conditions: MDAMB231, 1 µM, 24 hrs, CM-H2DCFDA, n=4
Summary of the method: (§2)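 MCF7 or MDAMB231 cells were treated 24 hrs with Dox or encapsulated test compound. Cells were scraped, pelleted and washed twice in chilled PBS, then loaded with CM-H2DCFDA (5 µM) in PBS for 20 min in the dark at 37°C. After washing, cells were lysed in PBS with 1% Tween 20. DCF fluorescence was read at ex 480/em 530 nm. Means ± S.E., n=4, versus vehicle control.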

MCF7 cells [5] = assay: ROS generation; conditions: MCF7, 1 µM, 24 hrs, CM-H2DCFDA, n=4
Summary of the method: as §2

COc1cccc2c1C(=O)c1c(O)c3c(c(O)c1C2=O)C[C@@](O)(C(=O)CO)C[C@@H]3O[C@H]1C[C@H](N)[C@H](O)[C@H](C)O1 [Dox, doxorubicin]
mitochondrial membrane potential (ΔΨM) (MDAMB231 cells [1]): loss of mitochondrial membrane potential
DNA damage (DNA laddering) (MCF7 cells [2]): resulted in DNA damage
mitochondrial membrane potential (ΔΨM) (MCF7 cells [3]): loss of mitochondrial membrane potential
increase of intracellular ROS levels (MDAMB231 cells [4]): comparable
increase of intracellular ROS levels (MCF7 cells [5]): comparable
